Assay results taken from ChEMBL document CHEMBL1154440, “Design and synthesis of 2-(2,6-dibromophenyl)-3-heteroaryl-1,3-thiazolidin-4-ones as anti-HIV agents” (Eur J Med Chem, 2008).
Activity calls are given as the source filed them. No cut-off for these calls is given here.

What was measured:
[1] = tested on: Human immunodeficiency virus 1; experiment: Antiviral activity against HIV1 3B replication in human MT4 cells assessed as inhibition of virus-induced cytopathic effect after 5 days by tetrazolium-based colorimetric assay; format: functional, organism-based; conditions: Human immunodeficiency virus 1, 3B, MT4, 120 h
[2] = Cytotoxicity against human MT4 cells by MTT assay; format: cell-based
Method in brief: (§1)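 CC50 was measured in parallel with the antiviral assays. It is the compound concentration that reduced by 50% the number of viable cells in mock-infected MT-4 or CEM cultures.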

[3] = Selectivity index, ratio of CC50 for human MT4 cells to EC50 for HIV1 3B; format: toxicity, cell-based; conditions: read-out: Ratio CC50/EC50
Method in brief: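 Selectivity index is CC50/EC50. CC50 comes from the viable-cell count in mock-infected MT-4 cells.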

[4] = biological target: Human immunodeficiency virus type 1 reverse transcriptase (Human immunodeficiency virus 1) (UniProt Q72547); experiment: Inhibition of HIV1 reverse transcriptase at 100 ug/ml after 1 hr by microtiter plate ELISA
Method in brief: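 Nonradioactive kit ELISA. HIV-1 RT, template/primer and biotin- and DIG-labelled dNTPs were incubated in lysis buffer with or without inhibitor for 1 h at 37 °C. Product was captured on streptavidin and detected with anti-DIG-peroxidase and ABTS substrate. Absorbance at 405 nm is proportional to RT activity.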

[5] = Cytotoxicity against human CEM cells by MTT assay; format: cell-based; conditions: CEM cells (CCRF-CEM); method in brief: as §1
[6] = Selectivity index, ratio of CC50 for human CEM cells to EC50 for HIV1 3B; format: toxicity, cell-based, CCRF-CEM; conditions: read-out: Ratio CC50/EC50
[7] = tested on: Human immunodeficiency virus 2; experiment: Antiviral activity against HIV2 ROD replication in human MT4 cells assessed as inhibition of virus-induced cytopathic effect at subtoxic concentration after 5 days by tetrazolium-based colorimetric assay; format: functional, organism-based
[8] = tested on: Human immunodeficiency virus 1; experiment: Antiviral activity against HIV1 3B replication in human CEM cells assessed as inhibition of virus-induced syncytium formation after 4 days; conditions: Human immunodeficiency virus 1, 3B, CCRF-CEM, 96 h
[9] = tested on: Human immunodeficiency virus 2; experiment: Antiviral activity against HIV2 ROD replication in human CEM cells assessed as inhibition of virus-induced syncytium formation at subtoxic concentration after 4 days; conditions: CCRF-CEM

`Cc1nc(N2C(=O)CSC2c2c(Br)cccc2Br)nc(C)c1C` (centres undefined) gave an EC50 [1] of 0.06 µM, a CC50 [2] of 227 µM and a selectivity ratio [3] of 3720. The inhibition [4] was 100%, the CC50 [5] was greater than 273 µM and the selectivity ratio [6] was greater than 5020. For the same molecule, the Activity [7] was “inactive”, the EC50 [8] was 0.06 µM and the Activity [9] was “inactive”.

For `Cc1nc(N2C(=O)CSC2c2c(Br)cccc2Br)ccc1Br` (centres undefined), the EC50 [1] was 1.03 µM, the CC50 [2] was 98 µM and the selectivity ratio [3] was 96. The inhibition [4] was 61.4%, the CC50 [5] was 98 µM and the selectivity ratio [6] was 53. For the same molecule, the Activity [7] was “inactive”, the EC50 [8] was 1.83 µM and the Activity [9] was “inactive”.

With `O=C1CSC(c2c(Br)cccc2Br)N1Cc1ccccn1` (centres undefined) the EC50 [1] was 0.84 µM, the CC50 [2] was 174 µM and the selectivity ratio [3] was 209. It also gave an inhibition [4] of 97.6%, a CC50 [5] of 117 µM and a selectivity ratio [6] of 283. The Activity [7] was “inactive”, the EC50 [8] was 0.63 µM and the Activity [9] was “inactive”.

For `O=C1CSC(c2c(Br)cccc2Br)N1c1nccs1` (centres undefined), the EC50 [1] was 0.5 µM, the CC50 [2] was 109 µM and the selectivity ratio [3] was 218. For the same molecule, the inhibition [4] was 69.5%, the CC50 [5] was 109 µM and the selectivity ratio [6] was 194. For the same molecule, the Activity [7] was “inactive”, the EC50 [8] was 0.56 µM and the Activity [9] was “inactive”.

With `Cc1ccnc2c1NC(=O)c1cccnc1N2C1CC1` [NEVIRAPINE] the EC50 [1] was 0.05 µM, the CC50 [2] was greater than 50 µM and the selectivity ratio [3] was greater than 1000. For the same molecule, the CC50 [5] was greater than 4 µM, the selectivity ratio [6] was greater than 370 and the Activity [7] was “inactive”. The EC50 [8] was 0.01 µM and the Activity [9] was “inactive”.

For `O=C1CSC(c2c(Br)cccc2Br)N1c1cccc(C(F)(F)F)n1` (centres undefined), the EC50 [1] was 4.56 µM, the CC50 [2] was 30 µM and the selectivity ratio [3] was 7. For the same molecule, the inhibition [4] was 23.9%, the CC50 [5] was 29.8 µM and the selectivity ratio [6] was 8. For the same molecule, the Activity [7] was “inactive”, the EC50 [8] was 3.96 µM and the Activity [9] was “inactive”.

Work on `Cc1cccc(N2C(=O)CSC2c2c(Br)cccc2Br)n1` (centres undefined) yielded an EC50 [1] of 0.09 µM, a CC50 [2] of 233 µM and a selectivity ratio [3] of 2660. It also gave an inhibition [4] of 79.5%, a CC50 [5] of 233 µM and a selectivity ratio [6] of 2950. The Activity [7] was “inactive”, the EC50 [8] was 0.08 µM and the Activity [9] was “inactive”.

For `Cc1cc(N2C(=O)CSC2c2c(Br)cccc2Br)nc(C)n1` (centres undefined), the EC50 [1] was 5.21 µM, the CC50 [2] was 33.4 µM and the selectivity ratio [3] was 6. For the same molecule, the inhibition [4] was 66.4%, the CC50 [5] was 33.5 µM and the selectivity ratio [6] was 7. For the same molecule, the Activity [7] was “inactive”, the EC50 [8] was 4.67 µM and the Activity [9] was “inactive”.

With `Fc1cccc(F)c1C1SCc2nc3ccccc3n21` (centres undefined) [THIAZOLOBENZIMIDAZOLE] the selectivity ratio [3] was 54.5, the selectivity ratio [6] was 45 and the Activity [7] was “inactive”. For the same molecule, the Activity [9] was “inactive”.

`Cc1cc(C)nc(N2C(=O)CSC2c2c(Br)cccc2Br)n1` (centres undefined) gave an inhibition [4] of 100%.

Molecule `Cc1cc(C(F)(F)F)nc(N2C(=O)CSC2c2c(Br)cccc2Br)n1` (centres undefined) has an EC50 [1] of 0.32 µM, a CC50 [2] of 32.6 µM and a selectivity ratio [3] of 99. It also gave an inhibition [4] of 85.4%, a CC50 [5] of 59.3 µM and a selectivity ratio [6] of 161. The Activity [7] was “inactive”, the EC50 [8] was 0.36 µM and the Activity [9] was “inactive”.

With `Cc1cc(-c2ccccc2)nc(N2C(=O)CSC2c2c(Br)cccc2Br)n1` (centres undefined) the EC50 [1] was greater than 8.65 µM, the CC50 [2] was 184 µM and the selectivity ratio [3] was less than 21. For the same molecule, the inhibition [4] was 17.8%, the Activity [7] was “inactive” and the Activity [9] was “inactive”.

With `Clc1cccc(Cl)c1C1SCc2nc3ccccc3n21` (centres undefined) the selectivity ratio [3] was 16, the Activity [7] was “inactive” and the Activity [9] was “inactive”.

Work on `O=C1CSC(c2c(Br)cccc2Br)N1Cc1cccs1` (centres undefined) yielded an EC50 [1] of 0.58 µM, a CC50 [2] of 34.6 µM and a selectivity ratio [3] of 59. The inhibition [4] was 84.3%, the CC50 [5] was 35.6 µM and the selectivity ratio [6] was 59. The Activity [7] was “inactive”, the EC50 [8] was 0.6 µM and the Activity [9] was “inactive”.

`O=C1CSC(c2c(Br)cccc2Br)N1c1ncccn1` (centres undefined) showed an EC50 [1] of 0.24 µM, a CC50 [2] of 172 µM and a selectivity ratio [3] of 687. It also gave an inhibition [4] of 100%, a CC50 [5] of 179 µM and a selectivity ratio [6] of 769. The Activity [7] was “inactive”, the EC50 [8] was 0.23 µM and the Activity [9] was “inactive”.

With `Cc1ccnc(N2C(=O)CSC2c2c(Br)cccc2Br)n1` (centres undefined) the EC50 [1] was 0.04 µM, the CC50 [2] was 33.9 µM and the selectivity ratio [3] was 757. For the same molecule, the inhibition [4] was 100%, the CC50 [5] was 36.3 µM and the selectivity ratio [6] was 930. For the same molecule, the Activity [7] was “inactive”, the EC50 [8] was 0.04 µM and the Activity [9] was “inactive”.

In the case of `O=C1CSC(c2c(Br)cccc2Br)N1c1ccccn1` (centres undefined), the EC50 [1] is reported as 0.22 µM, the CC50 [2] is reported as 13.1 µM and the selectivity ratio [3] is reported as 60. It also gave an inhibition [4] of 85.2%, a CC50 [5] of 17.1 µM and a selectivity ratio [6] of 66. The Activity [7] was “inactive”, the EC50 [8] was 0.27 µM and the Activity [9] was “inactive”.

`O=C1CSC(c2c(Br)cccc2Br)N1Cc1ccco1` (centres undefined) showed an EC50 [1] of 0.21 µM, a CC50 [2] of 36.4 µM and a selectivity ratio [3] of 171. The inhibition [4] was 99%, the CC50 [5] was 36.6 µM and the selectivity ratio [6] was 200. For the same molecule, the Activity [7] was “inactive”, the EC50 [8] was 0.18 µM and the Activity [9] was “inactive”.
